The species entered for one assay is Cavia porcellus. Briefly: Percent maximal inhibition (Emax) was measured using guinea pig ileum assay (GPI). The class given is functional.
The target in assay [1] is T1, Mu-type opioid receptor (Rattus norvegicus, UniProt P33535). The assay is described as follows: Inhibitory activity measured against [3H]CTOP (Opioid receptor mu 1) in rat brain using radioreceptor binding assays. The class given is tissue-based. An outline of the steps:
(§1)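 Male Sprague-Dawley rat whole brain minus cerebellum, homogenised and washed three times (30 min at 25 °C in 50 mM Tris) to remove endogenous opioids. Homogenate at 0.5% final was incubated with 0.5 nM [3H]CTOP in 50 mM Tris-HCl pH 7.4 containing 5 mM MgCl2 and BSA 1 mg/mL for 120 min at 25 °C. Nonspecific binding was defined with 1 μM naltrexone. Bound ligand was collected by filtration and counted by scintillation; duplicates, 2–4 experiments.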

In assay [2] the target is Delta-type opioid receptor (Mus musculus, UniProt P32300). Briefly: Inhibitory activity measured against Opioid receptor delta 1 using mouse vas deference assay (MVD). An outline of the steps:
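Vas deferens from male ICR mice (25–30 g) in magnesium-free oxygenated Krebs bicarbonate at 37 °C under 0.5 g tension. Electrical stimulation at 0.1 Hz with 2.0-ms pulses at supramaximal voltage. Agonist contact was 3 min.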

For assay [3], the target named is T2, Delta-type opioid receptor (Rattus norvegicus, UniProt P33533). Briefly: Inhibitory activity measured against [3H]DPDPE (Opioid receptor delta 1 ligand) in rat brain using radioreceptor binding assays. The format is tissue-based. Put shortly: (§2)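 Male Sprague-Dawley rat brain membranes (minus cerebellum), washed three times to remove endogenous opioids. Specific binding was defined as that displaced by 1 μM naltrexone. Filtration and scintillation counting; duplicates, 2–4 experiments.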
T2 sequence (P33533 whole entry): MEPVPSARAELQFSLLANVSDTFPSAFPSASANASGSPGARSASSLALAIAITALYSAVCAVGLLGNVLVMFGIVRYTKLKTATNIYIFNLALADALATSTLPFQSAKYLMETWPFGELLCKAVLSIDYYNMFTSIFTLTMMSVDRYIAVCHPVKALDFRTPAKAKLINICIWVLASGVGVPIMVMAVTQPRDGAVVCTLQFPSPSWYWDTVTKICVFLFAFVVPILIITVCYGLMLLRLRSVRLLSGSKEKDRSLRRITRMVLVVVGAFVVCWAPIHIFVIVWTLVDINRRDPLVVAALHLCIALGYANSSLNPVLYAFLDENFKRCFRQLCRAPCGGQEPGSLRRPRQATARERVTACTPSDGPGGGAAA

Assay [4] concerns the target T1, Mu-type opioid receptor. Briefly: Binding affinity measured against [3H]CTOP (Opioid receptor mu 1) in rat brain using radioreceptor binding assays. The format is tissue-based. An outline of the steps:
as §1

Assay [5] deals with T2, Delta-type opioid receptor. The assay is described as follows: Binding affinity measured against [3H]DPDPE (Opioid receptor delta 1 ligand) in rat brain using radioreceptor binding assays. The class given is tissue-based. An outline of the steps:
as §2

Assay [6] concerns the target Mu-type opioid receptor (Cavia porcellus, UniProt P97266). Briefly: Inhibitory activity measured against Opioid receptor mu 1 using guinea pig ileum assay (GPI). The class given is tissue-based. An outline of the steps:
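Longitudinal muscle-myenteric plexus from the ileum of male Hartley guinea pigs (150–400 g) in oxygenated Krebs bicarbonate at 37 °C under 1 g tension. Electrical stimulation at 0.1 Hz with 0.4-ms pulses at supramaximal voltage. Agonist exposure was 3 min, followed by rinse and 8 min re-equilibration. Percent inhibition of contraction was fitted to a logistic equation for IC50; duplicates, 2–4 experiments.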

Molecules are shown by their SMILES.

Chain of Delta-type opioid receptor (Mus musculus, UniProt P32300) (P32300 whole entry): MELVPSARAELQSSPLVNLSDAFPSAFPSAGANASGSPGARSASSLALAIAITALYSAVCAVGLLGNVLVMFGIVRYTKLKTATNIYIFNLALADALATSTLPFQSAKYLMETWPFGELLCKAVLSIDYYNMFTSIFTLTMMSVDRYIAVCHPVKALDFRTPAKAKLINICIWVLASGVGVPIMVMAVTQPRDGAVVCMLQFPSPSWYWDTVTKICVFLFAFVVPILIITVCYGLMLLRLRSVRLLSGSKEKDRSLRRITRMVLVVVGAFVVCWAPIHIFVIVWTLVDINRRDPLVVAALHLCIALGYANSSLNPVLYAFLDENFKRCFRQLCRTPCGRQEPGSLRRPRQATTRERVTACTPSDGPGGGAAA
Chain of Mu-type opioid receptor (Cavia porcellus, UniProt P97266) (P97266 whole entry): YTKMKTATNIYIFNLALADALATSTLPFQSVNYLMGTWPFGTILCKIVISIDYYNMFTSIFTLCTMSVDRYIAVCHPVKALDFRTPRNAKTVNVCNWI
T1 sequence (P33535 whole entry): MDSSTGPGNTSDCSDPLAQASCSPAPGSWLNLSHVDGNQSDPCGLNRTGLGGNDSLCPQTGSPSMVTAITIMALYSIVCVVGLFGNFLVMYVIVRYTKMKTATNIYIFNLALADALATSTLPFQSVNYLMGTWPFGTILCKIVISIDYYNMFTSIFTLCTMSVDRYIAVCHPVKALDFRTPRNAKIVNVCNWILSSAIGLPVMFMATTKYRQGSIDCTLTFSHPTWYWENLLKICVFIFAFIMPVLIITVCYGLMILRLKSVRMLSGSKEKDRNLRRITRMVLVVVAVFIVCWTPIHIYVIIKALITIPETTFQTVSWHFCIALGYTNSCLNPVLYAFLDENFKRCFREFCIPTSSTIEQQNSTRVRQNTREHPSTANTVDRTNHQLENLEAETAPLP

Turning to `C[C@H](c1ccccc1)[C@H]1NC(=O)CNC(=O)[C@H](NC(=O)[C@@H](N)Cc2ccc(O)cc2)C(C)(C)SSC(C)(C)[C@H](C(=O)O)NC1=O`, in the assay listed under Cavia porcellus, the E max was determined as 100%.

One may read the IC50 as the concentration needed to halve the response being measured. A high value points to lower potency. Usually Ki stands for a dissociation constant, usually derived from enzyme kinetics or from competition with a known ligand. A high value points to weaker binding. Consider `C[C@H](c1ccc([N+](=O)[O-])cc1)[C@@H]1NC(=O)CNC(=O)[C@H](NC(=O)[C@@H](N)Cc2ccc(O)cc2)C(C)(C)SSC(C)(C)[C@H](C(=O)O)NC1=O` [listing 1 of 2 here], for which the IC50 at Mu-type opioid receptor [1] is 0.105 µM; in assay [2], 0.027 µM; in assay [3] it was 0.0042 µM; against Mu-type opioid receptor [6], 2.7 µM. In addition, the results for the Ki (at Mu-type opioid receptor [4]; in assay [5]) were 0.024 µM and 0.0034 µM, respectively.

`C[C@H](c1ccc([N+](=O)[O-])cc1)[C@@H]1NC(=O)CNC(=O)[C@H](NC(=O)[C@@H](N)Cc2ccc(O)cc2)C(C)(C)SSC(C)(C)[C@H](C(=O)O)NC1=O` [listing 2 of 2 here] gave an E max in the assay filed under Cavia porcellus of 74%.

With `C[C@@H](c1ccccc1)[C@H]1NC(=O)CNC(=O)[C@H](NC(=O)[C@@H](N)Cc2ccc(O)cc2)C(C)(C)SSC(C)(C)[C@H](C(=O)O)NC1=O`, in the assay listed under Cavia porcellus, the E max is given as 100%.

With `C[C@@H](c1ccc([N+](=O)[O-])cc1)[C@H]1NC(=O)CNC(=O)[C@H](NC(=O)[C@@H](N)Cc2ccc(O)cc2)C(C)(C)SSC(C)(C)[C@H](C(=O)O)NC1=O` [listing 1 of 2 here], the IC50 at Mu-type opioid receptor [1] was 1.02 µM; in assay [2], 1.79 µM; in assay [3] it was 0.222 µM; against Mu-type opioid receptor [6], 12.3 µM. For the same molecule, the Ki at Mu-type opioid receptor [4] was found to be 0.24 µM; in assay [5] it was 0.18 µM.

Regarding `C[C@@H](c1ccc([N+](=O)[O-])cc1)[C@H]1NC(=O)CNC(=O)[C@H](NC(=O)[C@@H](N)Cc2ccc(O)cc2)C(C)(C)SSC(C)(C)[C@H](C(=O)O)NC1=O` [listing 2 of 2 here], the E max in the assay listed under Cavia porcellus is listed as 66%.

In the assay filed under Cavia porcellus, `C[C@H](c1ccccc1)[C@@H]1NC(=O)CNC(=O)[C@H](NC(=O)[C@@H](N)Cc2ccc(O)cc2)C(C)(C)SSC(C)(C)[C@H](C(=O)O)NC1=O` (stereo in doubt; 4) had an E max of 56%.

In turn, `C[C@H](c1ccc([N+](=O)[O-])cc1)[C@H]1NC(=O)CNC(=O)[C@@H](NC(=O)[C@@H](N)Cc2ccc(O)cc2)C(C)(C)SSC(C)(C)[C@@H](C(=O)O)NC1=O` (stereo in doubt; 6) registered an E max in the assay filed under Cavia porcellus of 73%. Further, the IC50 on Mu-type opioid receptor [1] stood at 2.2 µM; in assay [2] it was 0.00459 µM; in assay [3], 0.00689 µM; against Mu-type opioid receptor [6], 25.7 µM. The Ki on Mu-type opioid receptor [4] is 0.53 µM; in assay [5], 0.0055 µM.

In the case of `C[C@H](c1ccc([N+](=O)[O-])cc1)[C@H]1NC(=O)CNC(=O)[C@@H](NC(=O)[C@@H](N)Cc2ccc(O)cc2)C(C)(C)SSC(C)(C)[C@@H](C(=O)O)NC1=O` (stereo in doubt; 7), the IC50 on Mu-type opioid receptor [1] is over 10 µM; in assay [2], 0.63 µM; in assay [3], 0.226 µM; at Mu-type opioid receptor [6], over 10 µM. The molecule further returned an inhibitory constant (Ki) in assay [5] of 0.18 µM.

These data come from ChEMBL document CHEMBL1125258, “Topographically designed analogues of [D-Pen,D-Pen5]enkephalin” (J Med Chem, 1991).
